What all share (assay type): cell-based
For data set [1], the system named is Premature termination codon. Description: Induction of read through activity at TP53 R213X mutant premature termination codon in human DMS-114 cells assessed as expression of full length p53 levels at 62 ug/ml measured after 48 hrs by capillary electrophoresis western analysis. Conditions: dose 62.0 µg/ml. In a few lines: (§1)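 DMS-114 cells exposed to a range of concentrations for 48 h. Full-length and truncated p53 measured by capillary electrophoresis western analysis, with vinculin as loading control. Full-length p53 expressed as a normalized percent amount.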

Data set [2] concerns Fibroblast. The data set can be described thus: Cytotoxicity against human fibroblast assessed as reduction in cell viability at 1 mg/ml measured after 48 hrs by fluorescent live-cell promega ApoLive-glo multiplex assay relative to control. In a few lines: (§2)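 Wild-type fibroblasts exposed to a range of concentrations for 48 h. Cell viability read out with the ApoLive-Glo Multiplex Assay.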

In data set [3] the test system is DMS-114. Description: Cytotoxicity against human DMS-114 cells assessed as reduction in cell viability at 125 ug/ml. The note with it: dose 125 µg/ml.
Data set [4] relates to DMS-114. The data set can be described thus: Cytotoxicity against human DMS-114 cells assessed as reduction in cell viability at up to 62 ug/ml. Conditions: dose <=62 µg/ml.
Data set [5] deals with DMS-114. The data set can be described thus: Cytotoxicity against human DMS-114 cells assessed as reduction in cell viability at up tp 500 ug/ml. The note with it: dose 500 µg/ml.
Data set [6] deals with Premature termination codon. The data set can be described thus: Induction of read through activity at TP53 R213X mutant premature termination codon in human DMS-114 cells assessed as increase in production of full length p53 at up to 500 ug/ml measured after 48 hrs by capillary electrophoresis western analysis. Conditions: dose microg/ml <=500, time 48.0 hrs. In a few lines: as §1

The test system of data set [7] is Fibroblast. The data set can be described thus: Cytotoxicity against human fibroblast assessed as reduction in cell viability at up to 0.5 mg/ml measured after 48 hrs by fluorescent live-cell promega ApoLive-glo multiplex assay. In a few lines: as §2
Data set [8] concerns Premature termination codon. The data set can be described thus: Induction of read through activity at TP53 R213X mutant premature termination codon in human DMS-114 cells assessed as increase in production of full length p53 at 31 to 250 ug/ml measured after 48 hrs by capillary electrophoresis western analysis. Conditions: dose 31-250 µg/ml. The method in brief:
as §1

Data set [9] has as its system Premature termination codon. Description: Induction of read through activity at TP53 R213X mutant premature termination codon in human DMS-114 cells assessed as increase in production of full length p53 at 500 ug/ml measured after 48 hrs by capillary electrophoresis western analysis relative to control. Conditions: dose 500.0 µg/ml. The method in brief:
as §1

Data set [10] relates to Premature termination codon. Description: Induction of read through activity at TP53 R213X mutant premature termination codon in human DMS-114 cells assessed as increase in production of full length p53 at 125 ug/ml measured after 48 hrs by capillary electrophoresis western analysis. The note with it: dose 125.0 µg/ml. In a few lines: as §1

Activity calls are given as the source filed them. The calls are words filed in the database; no cut-off is given here.

As to `C[C@H](N)[C@H]1O[C@@H](O[C@@H]2[C@@H](O)[C@H](N)C[C@H](N)[C@@H]2O[C@H]2O[C@H]([C@@H](C)O)[C@@H](O)[C@H](O)[C@H]2N)[C@H](O)[C@@H]1O`, the outcome in [1] was Active. The Activity is listed as 50% in data set [2], “Toxic” in [3] and “Non-Toxic” in data set [4].

For `C[C@H](N)[C@H]1O[C@@H](O[C@@H]2[C@@H](O)[C@H](N)C[C@H](N)[C@H]2O[C@H]2O[C@H]([C@H](C)O)[C@@H](O)[C@H](O)[C@H]2O)[C@H](O)[C@@H]1O`, in [5], the Activity entry is “Non-Toxic”. Further, the result in [6] was inactive.

Turning to `C[C@H](N)[C@H]1O[C@@H](O[C@@H]2[C@@H](O)[C@H](N)C[C@H](N)[C@H]2O[C@H]2O[C@H]([C@H](O)CO)[C@@H](O)[C@H](O)[C@H]2O)[C@H](O)[C@@H]1O`, the Activity entry in data set [7] is given as “Non-Toxic”; in [2] it was 15%; in data set [5] it was “Non-Toxic”. Besides, the outcome in data set [8] was Active.

For the compound `C[C@H](N)[C@H]1O[C@@H](O[C@@H]2[C@@H](O)[C@H](N)C[C@H](N)[C@H]2O[C@H]2O[C@H]([C@@H](C)N)[C@@H](O)[C@H](O)[C@H]2O)[C@H](O)[C@@H]1O`, the outcome in [6] was inactive.

Regarding `C[C@H](N)[C@H]1O[C@@H](O[C@@H]2[C@@H](O)[C@H](N)C[C@H](N)[C@H]2O[C@H]2O[C@H]([C@@H](C)O)[C@@H](O)[C@H](O)[C@H]2O)[C@H](O)[C@@H]1O`, the Activity result in [7] was “Non-Toxic”; in data set [5], “Non-Toxic”; in data set [9], 18%. In addition, the result in data set [10] was Active.

Source of the values: ChEMBL document CHEMBL4831535, “Reducing the Toxicity of Designer Aminoglycosides as Nonsense Mutation Readthrough Agents for Therapeutic Targets” (ACS Med Chem Lett, 2021).
